Screening results deposited in PubChem by Johns Hopkins Ion Channel Center.
This is a sample that favours compounds with a hit; in the whole collection about 3.5% have one here.
RGS4 act: RGS4 potentiation or activation. HEK293 M3R/inducible RGS4, carbachol calcium flux Fluo4; stronger effect = lower value. B-score at 10 µM. 0.92% of 310,000 active. AID 463111;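 active = B-score of the integrated calcium signal more than 4 SD below the library mean, with starting fluorescence not abnormally high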;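 also: negative B-score means reduced calcium response which marks RGS4 activation or potentiation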
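Assay system: HEK293 FlpIn-TREx cells, stable M3R, doxycycline-inducible RGS4 / Probe or stimulus: carbachol, ECmax concentration / Times: overnight RGS4 induction, 30 min dye load 37 °C, 20 min compound RT / Signal: kinetic calcium fluorescence imaging with Fluo4-AM dye, 2 µM / Measure: Agonist-evoked peak-minus-minimum fluorescence over baseline, integrated ratio, B score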
MrgX1 ag: agonists of human MrgX1 receptor; B-score at 10 µM; Q96LB2; MrgX1-HEK293 cells, Fluo-4 calcium fluorescence, agonist mode; stronger effect = higher value; 0.44% of 310,000 active;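 active = calcium response B-score plate-corrected fluorescence ratio at least 3 library SD, with starting fluorescence B-score inside 5 SD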
Target sequence (Q96LB2 whole entry, looked up): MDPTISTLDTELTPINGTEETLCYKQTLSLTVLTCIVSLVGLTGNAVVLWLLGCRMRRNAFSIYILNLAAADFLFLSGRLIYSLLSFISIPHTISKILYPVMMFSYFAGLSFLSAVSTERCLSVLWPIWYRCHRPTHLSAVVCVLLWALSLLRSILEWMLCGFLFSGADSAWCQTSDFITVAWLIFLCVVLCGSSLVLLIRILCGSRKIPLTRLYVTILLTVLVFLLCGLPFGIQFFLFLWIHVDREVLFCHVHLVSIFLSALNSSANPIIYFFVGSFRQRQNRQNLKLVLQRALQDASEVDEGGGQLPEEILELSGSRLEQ
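Material: MrgX1-expressing HEK293 cells; input: 15,000 cells per well; doses: test compound given as first of three sequential additions; schedule: overnight plating before 1 h dye loading; technique: Fluo-4 NW calcium-flux fluorescence, kinetic read; evaluation: baseline-normalised fluorescence change ratio, B-scored; control set: plate-wise positive and negative controls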
RGS4 block: inhibitors of human RGS4; P49798; HEK293 M3R/RGS4 inducible, Fluo-4 calcium flux; stronger effect = higher value; triggered by carbachol at its EC20; B-score at 10 µM; 0.45% of 310,000 active; AID 463165;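 active = B-score, a plate-corrected calcium signal, over three deviations above library mean, with baseline fluorescence within five deviations of library mean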;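 also: RGS4 expression induced by doxycycline in cells with stable M3 receptor; B-score is computed from the integrated fluorescence ratio over baseline after carbachol; higher B-score means a larger calcium signal and so more RGS4 inhibition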
Target sequence (P49798 whole entry, looked up): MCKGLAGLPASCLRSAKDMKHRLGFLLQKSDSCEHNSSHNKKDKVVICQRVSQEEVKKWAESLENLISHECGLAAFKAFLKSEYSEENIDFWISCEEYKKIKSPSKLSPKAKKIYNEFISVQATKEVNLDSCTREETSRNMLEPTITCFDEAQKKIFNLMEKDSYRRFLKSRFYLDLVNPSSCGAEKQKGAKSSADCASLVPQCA
MrgX1 allo act: allosterically activates human MrgX1 receptor signaling | 0.63% of 310,000 active | Q96LB2 | AID 588675 | B-score at 10 µM | MrgX1-HEK293, Fluo-4 calcium flux, FDSS; stronger effect = higher value;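 active = plate-corrected calcium response at least 3 library SD above typical, normal starting fluorescence, not activating the receptor alone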;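 also: compound read alongside a low EC10 to EC30 dose of BAM8-22 agonist; peak minus trough fluorescence over baseline measured at the second addition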
MrgX1 antagonist: human MrgX1 receptor antagonism, primary screen; MRGX1-HEK293 calcium flux, Fluo-4, BAM8-22 antagonism; stronger effect = lower value; 1.3% of 310,000 active; B-score at 10 µM; Q96LB2;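 active = calcium-response B-score plate-corrected more than 3 library SD below zero, starting fluorescence within 5 deviations, no agonist response on first addition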;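 also: peak minus trough fluorescence over baseline after final BAM8-22 challenge near maximal dose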
RGS4 block valid: validation of RGS4 inhibitors | shares compounds with RGS4 block | HEK293 M3R/RGS4, carbachol calcium Fluo-4 fluorescence; carbachol added at its EC20; 0 = buffer wells, 100 = carbachol control | calcium response, % at 10 µM | 65% of 1,700 active;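 active = duplicate-averaged calcium response above the buffer-only control mean plus 5 SD of those controls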;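 also: integrated fluorescence ratio F max minus min over baseline F0; higher response in RGS4-induced cells means RGS4 inhibition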
RGS4 uninduced: non-induced cell nonspecific activity of RGS4 inhibitors; shares compounds with RGS4 block; HEK293 M3R non-induced, carbachol calcium Fluo-4; submaximal (EC20) carbachol stimulus; buffer wells 0%, carbachol control wells 100%; AID 493000; 20% of 1,900 active; activity (percent), % at 10 µM; call rule not given here;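 also: RGS4 induction absent so cells express M3R without RGS4; higher means more calcium signal and flags a non-specific hit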
RGS4 inh ctr2: second RGS4 inhibitor counter-screen in uninduced cells lacking carbachol; shares compounds with RGS4 block; HEK293 M3R/RGS4 non-induced, Fluo-4 calcium, no carbachol; normalised: buffer wells 0%, carbachol wells 100%; calcium response (agonist-mode artifact), % at 10 µM; 22% of 1,900 active; AID 493001;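 active = duplicate-averaged calcium rise in uninduced cells above buffer wells' mean plus 5 SD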
Starred values were filed as active, the others as inactive; i = inactive; x = no result shown.

SMILES	RGS4 act	MrgX1 ag	RGS4 block	MrgX1 allo act	MrgX1 antagonist	RGS4 block valid	RGS4 uninduced	RGS4 inh ctr2
CCOC(=O)CC1CCCCN1Cc1cn(C)nc1-c1ccc2c(c1)OCCO2 (stereo not given)	i	i	i	i	i	x	x	x
O=C(Cc1cccs1)N1CCC(c2nc3c(nnn3Cc3ccc(F)cc3)c(=O)[nH]2)CC1	i	i	i	i	i	i	i	i
CCOn1c(=O)c(-c2ccc(OC)cc2)[n+]([O-])c2ccccc21	i	i	i	i	i	x	x	x
COc1cc(OC)c(N(C)C(=O)c2cc3c(s2)-c2ccccc2S(=O)(=O)C3)cc1Cl	i	i	17.1*	i	i	27.5%*	50.5%*	i
O=C(NC(C(=O)N/N=C/c1cccc2ccccc12)c1n[nH]c(=O)c2ccccc12)c1ccccc1 (stereo not given)	i	i	14.1*	i	i	24.0%*	30.0%*	i
C=CCn1c(C(O)c2ccccc2)nc2ccccc21 (stereo not given)	i	i	i	i	i	x	x	x
COc1ccccc1CC(NC(C)=O)C(=O)NC1CCN(S(=O)(=O)c2ccc(NC(C)=O)cc2)CC1 (stereo not given)	i	i	i	i	i	i	i	i
Cc1cc(N=Cc2cc(Br)ccc2O)no1	i	i	7.18*	i	i	7.5%*	i	i
COc1ccc([C@@H](C)NC(=O)c2ccc3oc(C(C)C)nc3c2)cc1	i	i	i	i	i	x	x	x
CC(C)=NOc1nc(NC(=O)NS(=O)(=O)c2ccccc2Cl)nc(N(C)C)n1	i	i	i	i	i	x	x	x
CC1CCCC(NC(=O)CCS(=O)(=O)c2cc3c(cc2Cl)NC(=O)CO3)C1C (stereo not given)	i	i	i	i	i	x	x	x
O=C(O)CCN1C(=O)/C(=C\c2ccc(-c3nc4ccccc4s3)o2)SC1=S	i	i	i	i	i	i	i	53.5%*
O=C(CC1Nc2ccccc2NC1=O)Nc1cc(Cl)cc(Cl)c1 (stereo not given)	i	i	14.6*	i	i	24.0%*	i	18.5%*
CCOC(=O)c1sc(N2C(=O)C(O)=C(C(=O)c3ccco3)C2c2ccco2)nc1C (stereo not given)	i	i	i	i	i	x	x	x
Cc1ccccc1NC(=O)c1ccc(Cl)c(NC(=O)c2cccnc2)c1	i	i	i	i	i	x	x	x
C=CC(C)(C)c1c(O)c(CC=C(C)C)c(O)c2c(=O)c3ccc(O)c(O)c3oc12	i	i	6.01*	i	i	9.5%*	i	i
Cc1cc(-c2csc(NC(=O)c3ccc(=O)[nH]c3)n2)c(C)n1Cc1ccccc1	i	i	i	i	i	x	x	x
Cc1c(/C=N/NC(=O)CNc2ccccc2)c2ccccn2c1C(=O)c1ccc(Cl)cc1	i	i	14.8*	i	i	20.5%*	i	68.0%*
CCOC(=O)C1CCN(Cc2nc3ccccc3c(=O)n2-c2ccc(OCC)cc2)CC1	i	x	6.1*	x	x	6.5%*	i	i
Cn1c(=O)c2c(nc(CN3CCN(C(=O)c4ccco4)CC3)n2CC(=O)C(C)(C)C)n(C)c1=O	i	i	i	i	i	x	x	x
CC(C)Oc1ccc(C(=O)OC(C)C(=O)NC2CCCCC2C)cc1 (stereo not given)	i	i	i	i	i	x	x	x
O=C(/C=C/c1ccccc1Cl)c1ccccc(=O)c1O	i	i	18*	8.08*	i	44.5%*	i	10.5%*
CCOC(=O)c1sc(=NC(=O)c2ccccc2)n(C)c1C	i	i	i	i	i	x	x	x
COc1cc(/C=C(/C(=O)c2cccs2)c2nc3ccccc3[nH]2)ccc1O	i	i	9.2*	i	i	18.5%*	i	i
COc1cc(NS(=O)(=O)c2ccc(Nc3nc(-c4ccccn4)cs3)cc2)nc(OC)n1	i	i	i	i	i	x	i	i
SMILES	RGS4 act	MrgX1 ag	RGS4 block	MrgX1 allo act	MrgX1 antagonist	RGS4 block valid	RGS4 uninduced	RGS4 inh ctr2
O=S(=O)(NNc1cccc(Cl)n1)c1ccc(Cl)cc1	i	x	i	x	x	x	x	x
COC(=O)c1ccc(COc2ccccc2/C=C(\C#N)C(=O)Nc2c(C)cc(C)cc2C)cc1	i	i	i	i	i	i	i	i
COc1ccc(/C=C\C(=O)c2c(O)ccc3c(C)cc(=O)oc23)cc1	i	i	i	i	i	x	i	i
COc1cccc(CNC(=O)C2CCC(CNc3c(N4CCC(C)CC4)c(=O)c3=O)CC2)c1 (stereo not given)	i	i	i	i	i	x	x	x
Cc1cc(C)n(CCCNC(=O)C2CC(=O)N(Cc3ccccc3)C2)n1 (stereo not given)	i	i	i	i	i	x	x	x
O=C(Oc1cccc2cccnc12)c1ccc(Br)o1	i	i	4.65*	i	i	42.5%*	i	i
COc1ccc(-c2cc(C(F)(F)F)n3nc(C(=O)NCc4ccco4)cc3n2)cc1OC	i	i	8.23*	i	i	10.0%*	i	10.0%*
COc1cc(NC(=O)CN(C)S(=O)(=O)c2ccc(-c3ccc(=O)[nH]n3)s2)cc(OC)c1	i	i	i	i	i	x	x	x
O=C(O)CSc1nnc(COc2ccc(Br)cc2)n1-c1ccccc1	i	i	i	i	i	x	x	x
Cc1ccc(/C=C/C(=O)NC2CCCCCCC2)o1	i	i	8.83*	i	i	22.5%*	i	i
CCOc1c(Cl)cc(CNc2ccc(N3CCCC3)cc2)cc1OC	i	x	5.66*	x	x	18.5%*	i	i
CC(=O)C1=C(C)NC(=S)NC1c1cccc([N+](=O)[O-])c1 (stereo not given)	i	i	i	6.5*	i	x	i	i
CC(NC(=O)C1CCCN1S(=O)(=O)c1cccc2cccnc12)c1ccccc1 (stereo not given)	i	i	i	i	i	x	x	x
O=C1C(Cl)=C(N2CCC(C(=O)O)CC2)C(=O)c2ccccc21	i	i	8.76*	14.6*	i	39.0%*	i	i
Cc1c(C(=O)N2CC[C@@H](N3CCC(O)CC3)[C@H](O)C2)[nH]c2ccc(Cl)cc12	i	i	i	i	i	x	x	x
